ChEMBL document CHEMBL3085771, “Azetidinone-retinoid hybrids: synthesis and differentiative effects” (Eur J Med Chem, 2013)
The source made the active and inactive calls. No cut-off for these calls is given here.

Experiments:
SH-SY5Y [1] = experiment: Induction of cell differentiation in human SH-SY5Y cells assessed as neural-like differentiation at 7.5 uM after 6 days using beta3-tubulin and NF200 staining by microscopic analysis; type: functional, cell-based
Summary of the method: (§1)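 SH-SY5Y grown on BME-coated glass coverslips at 1×10⁴ cells/cm², treated from 24 h for 6 days, medium changed every 48 h. Controls were untreated cells and RA 10 microM. Cells fixed in 4% PFA, immunostained overnight at 4 °C for βIII-tubulin and NF200, and counterstained with Hoechst. Imaged at 20×; immunoreactive area normalized to cell number, mean ± SD.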

SH-SY5Y [2] = experiment: Cytotoxicity against human SH-SY5Y cells assessed as doubling time at 7.5 uM after 24 to 96 hrs by trypan blue exclusion assay (reference value: 34.9 hrs); type: functional, cell-based
[3] = Cytotoxicity against human SH-SY5Y cells assessed as doubling time at 7.5 uM after 24 to 72 hrs by trypan blue exclusion assay (reference value: 34.9 hrs); type: functional
SH-SY5Y [4] = experiment: Cytotoxicity against human SH-SY5Y cells at 7.5 uM after 72 to 96 hrs by MTT assay; type: functional, cell-based
[5] = Cytotoxicity against human SH-SY5Y cells after 24 hrs by MTT assay
SH-SY5Y [6] = experiment: Induction of cell differentiation in human SH-SY5Y cells assessed as neural-like differentiation at 10 uM after 6 days using beta3-tubulin and NF200 staining by microscopic analysis; type: functional, cell-based; summary of the method: as §1
SH-SY5Y [7] = experiment: Cytotoxicity against human SH-SY5Y cells assessed as doubling time at 10 uM after 24 to 96 hrs by trypan blue exclusion assay (reference value: 34.9 hrs); type: functional, cell-based
[8] = Cytotoxicity against human SH-SY5Y cells assessed as doubling time at 10 uM after 24 to 72 hrs by trypan blue exclusion assay (reference value: 34.9 hrs); type: functional
SH-SY5Y [9] = experiment: Cytotoxicity against human SH-SY5Y cells at 10 uM after 72 to 96 hrs by MTT assay; type: functional, cell-based
SH-SY5Y [10] = experiment: Cytotoxicity against human SH-SY5Y cells at 10 uM after 48 hrs by MTT assay; type: functional, cell-based

For CSN1C(=O)CC1CC/C=C/C(=O)Nc1ccccc1 (stereo not drawn), the Activity (SH-SY5Y [1]) was “inactive”, the Activity (SH-SY5Y [2]) was “inactive” and the Time [3] was 39 h. For the same molecule, the Activity (SH-SY5Y [4]) was “Active” and the IC50 [5] was 10 µM.

For CC1=C(/C=C/C(C)=C\CNC(=O)/C=C2/CC(=O)N2)C(C)(C)CCC1, the Activity (SH-SY5Y [6]) was “Active”, the Activity (SH-SY5Y [7]) was “inactive” and the Time [8] was 51.25 h. For the same molecule, the Activity (SH-SY5Y [9]) was “Active”, the Activity (SH-SY5Y [10]) was “Active” and the IC50 [5] was 35 µM.

With CC1=C(/C=C/C(C)=C/CNC(=O)/C=C2/CC(=O)N2)C(C)(C)CCC1 the Activity (SH-SY5Y [6]) was “Active”, the Activity (SH-SY5Y [7]) was “inactive” and the Time [8] was 39.78 h. The Activity (SH-SY5Y [9]) was “Active”, the Activity (SH-SY5Y [10]) was “Active” and the IC50 [5] was 38 µM.

For CC1=C(/C=C/C(C)=C/C=C/C(C)=C/C(=O)O)C(C)(C)CCC1, the Activity (SH-SY5Y [6]) was “Active”.
